Assay results reported in paper PMC7111685 (Phytochemistry, 2015).

Key:
[1] = system: porcine epidemic diarrhea virus (PEDV); test: Cytopathic effect; assay type: cell-based
Method in brief: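 Vero cells (DMEM, 10% FBS, penicillin/streptomycin) seeded at 1 × 10^5 cells/well and PBS-washed a day later. Near-confluent monolayers were inoculated with PEDV at 0.01 MOI for 2 h, then given DMEM with various concentrations of test compound. After 72 h at 37 °C, 5% CO2, MTT solution (2 mg/mL) was added for 4 h. EC50 came from regression analysis; SI = CC50/EC50.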

[2] = Cytotoxicity assay; assay type: cell-based; conditions: African green monkey, Vero cells
Method in brief: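 Vero cells grown in DMEM with 10% FBS and penicillin/streptomycin, plated at 1 × 10^5 cells/well and grown 24 h. Exposed 48 h to various concentrations of test compound, final DMSO under 0.05% (v/v). MTT solution (2 mg/mL) added for 4 h, supernatant removed, formazan dissolved in DMSO, absorbance read at 550 nm. Viability expressed relative to control wells; CC50 by regression analysis.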

## O=c1cnn([C@@H]2O[C@H](CO)[C@@H](O)[C@H]2O)c(=O)[nH]1 [Compound 6-Azauridine, 6-Azauridine]
[1]; Porcine epidemic diarrhea virus, Vero, 72 h
  EC50: 5.58 ± 0.53 µM
[1]; selective index, SI = CC50/EC50
  SI: 7.98 ± 0.37
[2]
  CC50 at 48 h: 44.5 ± 6.11 µM
